Test results as given in ChEMBL document CHEMBL3227978, “Azetidine derivatives of tricyclic antidepressant agents” (J Med Chem, 1979).
Active and inactive are the calls of the source. The rule behind the calls is not given here.

How the values were obtained:
Mus musculus [1] = test: Antidepressant activity in po dosed ICEM:CET (SPF Caw) mouse assessed as antagonism of reserpine-induced blepharospasm administered via gavage 30 mins before reserpine challenge measured 1 hr after reserpine treatment; format: functional; details: Mus musculus, ICEM:CET(SPF Caw), po; read-out: ED50
Method in brief: (§1)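 Groups of ten male mice (18-22 g), fasted 9 h with water until 2 h pre-test. Oral gavage in 0.5% Methocel at doses below the 25 mg/kg screen, 30 min before reserpine 2.5 mg/kg ip. Blepharospasm scored blind at 1 h, rectal temperature at 4 h. ED50 estimated by eye-fit linear plots on semilogarithmic paper.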

Mus musculus [2] = test: Anticonvulsant activity in po dosed ICEM:CET (SPF Caw) mouse assessed as antagonism of pentylenetetrazole-induced flexor-extensor tonic convulsions administered via gavage 30 mins before pentylenetetrazole challenge; format: functional
Method in brief: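 Male mice, 18-22 g, dosed orally by gavage in 0.5% Methocel (0.1 mL/10 g), starting at a 50 mg/kg screening dose, then graded doses. Pentylenetetrazole 130 mg/kg ip given 30 min later. Ten mice per dose and for controls. Dose preventing flexor-extensor tonic convulsions in 50% of animals read from dose-response curves (ED50).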

Mus musculus [3] = test: Antidepressant activity in po dosed ICEM:CET (SPF Caw) mouse assessed as antagonism of reserpine-induced hypothermia administered via gavage 30 mins before reserpine challenge measured 4 hrs after reserpine treatment; format: functional; method in brief: as §1
[4] = Orientative acute toxicity in po dosed ICEM:CET (SPF Caw) mouse administered via gavage measured for 60 mins after drug dosing by Irwin's test; format: organism-based; details: ICEM:CET (SPF Caw), in vivo
Method in brief: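 Male ICEM:CET (SPF Caw) mice, 18-22 g. Oral gavage, suspended or dissolved in 0.5% Methocel at 0.1 mL/10 g body weight. Doses of at least 25, 50, 100, 200, 400 and 800 mg/kg, four animals per dose. Animals were observed closely for 60 min after dosing during Irwin's symptomatologic test, and an approximate LD50 was estimated.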

Mus musculus [5] = test: Antidepressant activity in ICEM:CET (SPF Caw) mouse assessed as antagonism of reserpine-induced blepharospasm at 25 mg/kg, po administered via gavage 30 mins before reserpine challenge measured 1 hr after reserpine treatment; format: functional, organism-based; design: dose 25 mg/kg
Method in brief: (§2)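 Male mice, 18-22 g, groups of ten, housed the evening before with a 9-h fast and water until 2 h before testing. Gavage dosing at 25 mg/kg in 0.5% Methocel, 30 min before reserpine 2.5 mg/kg ip in 0.5% acetic acid. Read blind: blepharospasm scored (Rubin scale) at 1 h, rectal thermocouple temperature at 4 h.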

Mus musculus [6] = test: Antidepressant activity in ICEM:CET (SPF Caw) mouse assessed as antagonism of reserpine-induced hypothermia at 25 mg/kg, po administered via gavage 30 mins before reserpine challenge measured 4 hrs after reserpine treatment; format: functional, organism-based; design: dose 25 mg/kg; method in brief: as §2
[7] = Mus musculus, ICEM:CET(SPF Caw), po, read-out: ED50

SMILES	ED50 (Mus musculus [1]) [mg/kg]	ED50 (Mus musculus [2]; [7]) [mg/kg]	ED50 (Mus musculus [3]; [7]) [mg/kg]	LD50 at 1 h [4] [mg/kg]	Activity (Mus musculus [5])	Activity (Mus musculus [6])	ED50 (Mus musculus [2]) [mg/kg]	ED50 (Mus musculus [3]) [mg/kg]
CNC1CN(C2c3ccccc3CSc3ccc(Cl)cc32)C1 (stereo not given)	> 25	> 50	> 25	400				
CN(C)C1CN(C2c3ccccc3COc3ccc(Cl)cc32)C1 (stereo not given)	> 25	> 50	> 25	100				
CC(C)(C)N1CC(N2c3ccccc3C=Cc3ccccc32)C1					inactive	inactive		
CNC1CN(C2c3ccccc3CCc3ccccc32)C1C (stereo not given)	9	25	10.5	400				
CN(C)CCC=C1c2ccccc2CCc2ccccc21.Cl [AMITRIPTYLINE HYDROCHLORIDE]	1.3	8	6.6	100				
CCNC1CN(C2c3ccccc3COc3ccccc32)C1 (stereo not given)	4.8	25.3	22.2	200				
CNCC1CCN1C1c2ccccc2CCc2ccccc21 (stereo not given)	> 25	> 50	> 25	> 800				
OCCN1CCN(C2CN(C3c4ccccc4CCc4ccccc43)C2)CC1	> 25	31	> 25	400				
CNC1CN(C2c3ccccc3C3(CC3)c3ccccc32)C1	4.4	18.5	11.4	200				
CN(C)C1CN(C2c3ccccc3COc3ccccc32)C1 (stereo not given)	5.6	28.5	23	100				
CNCCN(C)C1c2ccccc2CCc2ccccc21	> 25	18	> 25	200				
CNC1CN(C2c3ccccc3COc3ccc(OC)cc32)C1 (stereo not given)	> 25	45.8	> 25	200				
CNC1CN(C2CCCCc3ccccc32)C1 (stereo not given)	> 25	48	> 25	400				
CC(C)(C)N1CC(N2c3ccccc3CCc3ccc(Cl)cc32)C1					inactive	inactive		
CC(C)(C)N1CC(N2c3ccccc3COc3ccccc32)C1					inactive	inactive		
CNC1CCN(C2c3ccccc3CCc3ccccc32)C1 (stereo not given)	> 25	45	> 25	200				
C#CC(C)(C)NC1CN(C2c3ccccc3CCc3ccccc32)C1	9	19.6	> 25	> 800				
CNC1(C)CN(C2c3ccccc3CCc3ccccc32)C1	> 25	44.6	> 25	200				
CC(C)N1CC(N2c3ccccc3COc3ccccc32)C1					inactive	inactive		
CNC1(c2ccccc2)CN(C2c3ccccc3CCc3ccccc32)C1	> 25	> 50	> 25	> 400				
CNC1CN(C2c3ccccc3CCc3ccccc32)C1	2.9	13.4	7.3	400				
CC(C)NC1CN(C2c3ccccc3CCc3ccccc32)C1	6.5	23.3	8.5	200				
CNC1CN(C2c3ccccc3CCc3ccc(OC)cc32)C1 (stereo not given)	14	> 50	> 25	200				
c1ccc2c(c1)CCc1ccccc1C2N1CC(NC2CCCCC2)C1	> 25	> 50	> 25	400				
CNC1CN(C2c3ccccc3COc3ccccc32)C1.O=C(O)/C=C/C(=O)O (single isomer, unassigned; (+))	1			200			14	4.9
CN1CC(N2c3ccccc3CCc3ccccc32)C1					inactive	inactive		
CN(C(N)=O)C1CN(C2c3ccccc3CCc3ccccc32)C1	> 12.5	> 12.5	12.5	400				
CC(=O)N(C)C1CN(C2c3ccccc3CCc3ccccc32)C1	> 25	28	> 25	400				

SMILES	ED50 (Mus musculus [1]) [mg/kg]	ED50 (Mus musculus [2]; [7]) [mg/kg]	ED50 (Mus musculus [3]; [7]) [mg/kg]	LD50 at 1 h [4] [mg/kg]	Activity (Mus musculus [5])	Activity (Mus musculus [6])	ED50 (Mus musculus [2]) [mg/kg]	ED50 (Mus musculus [3]) [mg/kg]
CC(C)NC1CN(C2c3ccccc3COc3ccccc32)C1 (stereo not given)	3.9	27	24.5	200				
CC(C)(C)NC1CN(C2c3ccccc3CCc3ccccc32)C1	> 25	28.7	> 25	400				
CN(C)C1CN(C2c3ccccc3C3(CC3)c3ccccc32)C1	7.2	24.3	16.5	200				
c1ccc2c(c1)CCc1ccccc1C2N1CCNCC1	24	> 50	> 25	50				
CNC1CN(C2c3ccccc3CCc3ccc(Cl)cc32)C1 (stereo not given)	> 25	27.9	> 25	400				
NCC1CN(C2c3ccccc3CCc3ccccc32)C1	> 25	> 50	> 25	400				
CNC1CN(C2c3ccccc3CSc3ccccc32)C1 (stereo not given)	12	14.7	> 25	200				
CN(C)C1CN(C2c3ccccc3CCc3ccc(Cl)cc32)C1 (stereo not given)	12.5	29.9	8.6	400				
NC1CN(C2c3ccccc3CCc3ccccc32)C1	5	17	12	200				
CC(Cc1ccccc1)NC1CN(C2c3ccccc3CCc3ccccc32)C1 (stereo not given)	> 25	> 50	> 25	> 800				
CN(CC(=O)c1ccccc1)C1CN(C2c3ccccc3CCc3ccccc32)C1	15	46.8	> 25	> 800				
CN(C)CCCN1c2ccccc2CCc2ccccc21.Cl [IMIPRAMINE HYDROCHLORIDE]	1.6	19.4	12.3	200				
CNC1CN(C2c3ccccc3C=Cc3ccccc32)C1	> 25	> 50	> 25	200				
CNC1CN(C2c3ccccc3CSc3ccc(OC)cc32)C1 (stereo not given)	21.8	> 50	> 25	400				
c1ccc(CNC2CN(C3c4ccccc4CCc4ccccc43)C2)cc1	12	> 50	> 25	800				
CNC1CN(C2c3ccccc3COc3ccccc32)C1 (stereo not given)	2.6	21.5	15	200				
CN(C)C1CN(C2c3ccccc3CSc3ccc(Cl)cc32)C1 (stereo not given)	> 25	50	> 25	400				
c1ccc2c(c1)CCc1ccccc1C2N1CC(n2ccnc2)C1	> 25	17.7	> 25	200				
c1ccc2c(c1)CCc1ccccc1C2N1CC(N2CCOCC2)C1	17	46.9	> 25	> 800				
COc1ccc2c(c1)C(N1CC(N(C)C)C1)c1ccccc1CO2 (stereo not given)	> 25	> 50	> 25	400				
CN(C)C1CN(C2c3ccccc3CCc3ccccc32)C1	7	21.5	12.5	400				
CCNC1CN(C2c3ccccc3CCc3ccccc32)C1	10	16.7	12.5	200				
C#CCN(CC#C)C1CN(C2c3ccccc3CCc3ccccc32)C1	> 25	38	21	> 800				
CN(C)C1CN(C2c3ccccc3CSc3ccccc32)C1 (stereo not given)	> 25	19	> 25	400				
CNC1CN(C2c3ccccc3COc3ccc(Cl)cc32)C1 (stereo not given)	> 25	15.4	> 25	100				
CNCC1CN(C2c3ccccc3CCc3ccccc32)C1	> 25	> 50	> 25	200				
CNC1CN(C(c2ccccc2)c2ccccc2)C1	3.5	9.6	> 25	200				
